Experimental findings from ChEMBL document CHEMBL4825764, “Flavonoid Monomers as Potent, Nontoxic, and Selective Modulators of the Breast Cancer Resistance Protein (ABCG2)” (J Med Chem, 2021) are described below.

Series [1] is filed under the species Homo sapiens. In words: Selectivity index, ratio of EC50 for inhibition of MRP1 (unknown origin) expressed in 2008/MRP1 cells assessed as reversal of mitoxantrone resistance to EC50 for inhibition of BCRP (unknown origin) expressed in HEK293/R2 cells assessed as reversal of mitoxantrone resistance. The class given is cell-based. In short, it runs like this: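 Selectivity index is the EC50 in 2008/MRP1 or LCC6MDR divided by the EC50 in HEK293/R2. All three lines were measured by 5-day mitoxantrone co-incubation with modulator, with MTS/PMS read-out at 490 nm.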

Series [2] has as its target T1, Broad substrate specificity ATP-binding cassette transporter ABCG2 (Homo sapiens, UniProt Q9UNQ0).
T1 sequence (Q9UNQ0 whole entry): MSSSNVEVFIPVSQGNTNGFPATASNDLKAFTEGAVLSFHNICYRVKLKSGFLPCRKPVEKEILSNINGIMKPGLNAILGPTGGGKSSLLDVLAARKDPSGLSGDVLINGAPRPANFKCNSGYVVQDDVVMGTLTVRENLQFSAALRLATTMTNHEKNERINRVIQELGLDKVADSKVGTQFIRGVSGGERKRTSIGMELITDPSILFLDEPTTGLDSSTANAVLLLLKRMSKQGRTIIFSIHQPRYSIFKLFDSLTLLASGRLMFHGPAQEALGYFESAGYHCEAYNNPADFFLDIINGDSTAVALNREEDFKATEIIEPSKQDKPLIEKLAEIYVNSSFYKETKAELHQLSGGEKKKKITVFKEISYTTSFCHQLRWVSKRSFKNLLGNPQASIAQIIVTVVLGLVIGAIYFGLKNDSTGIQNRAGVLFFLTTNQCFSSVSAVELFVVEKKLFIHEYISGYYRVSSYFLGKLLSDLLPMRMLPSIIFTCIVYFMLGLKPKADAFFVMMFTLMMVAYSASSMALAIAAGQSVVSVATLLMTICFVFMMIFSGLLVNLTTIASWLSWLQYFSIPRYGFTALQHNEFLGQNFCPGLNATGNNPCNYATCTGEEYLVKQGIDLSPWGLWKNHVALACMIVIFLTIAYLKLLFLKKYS
In words: Inhibition of BCRP (unknown origin) expressed in HEK293/R2 cells assessed as reduction in BCRP protein level at 1 uM after 4 days by Western blot analysis. The settings on record: hek293/r2, 96 h. On the technique in general: In western blotting, separated proteins are transferred to a membrane and probed.

Series [3] deals with L929. In words: Cytotoxicity against mouse L929 cells assessed as reduction in cell viability. The class given is cell-based.
The target of series [4] is T1, Broad substrate specificity ATP-binding cassette transporter ABCG2. In words: Inhibition of BCRP (unknown origin) expressed in human HEK293/R2 cells assessed as increase in intracellular topotecan accumulation by measuring fold change at 2 uM after 2 hrs in presence of topotecan by flow cytometry analysis relative to control. The class given is cell-based. The settings on record: hek293/r2, 2 h. In short, it runs like this:
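5 × 10^5 HEK293/pcDNA3.1 or HEK293/R2 cells in 1 mL were incubated 2 hr at 37 °C with 50 μM topotecan or 5 μM mitoxantrone plus 1 or 2 μM modulator, with DMSO as the vehicle control. Cells were washed in cold PBS and resuspended in FACS buffer. Flow cytometry read FL1 (topotecan) or FL4 (mitoxantrone) over 50,000 events, normalized to wild-type cells.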
A general note: Flow cytometry measures light scatter and fluorescence of single cells or particles in a stream.

For series [5] the target is unchanged. In words: Inhibition of BCRP (unknown origin) expressed in wild-type HEK293 cells mediated mitoxantrone efflux assessed as intracellular mitoxantrone level at 2 uM preincubated with mitoxantrone for 1 hr followed by compound addition and measured upto 150 mins by flow cytometry analysis. The class given is cell-based. The settings on record: hek293, 2.5 h. In short, it runs like this: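 Cells were preloaded with 5 μM mitoxantrone for 1 hr at 37 °C, washed, then kept in drug-free medium with or without 2 μM modulator. Cells were harvested at 0, 30, 60, 90, 120 and 150 min and intracellular mitoxantrone read by flow cytometry (FL4). Level is expressed as % of the 0-min value.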

For series [6], the target named is T2, BCRP (ABCG2) ATPase (Homo sapiens, UniProt Q9UNQ0).
T2 sequence (Q9UNQ0 whole entry): T1 sequence (Q9UNQ0 whole entry)
In words: Effect on vanadate sensitive BCRP ATPase activity in human S1-M1-80 cell membranes preincubated for 30 mins followed by ATP addition and measured after 1 hr by colorimetric assay.

As usually defined, the IC50 is the point on the concentration scale where inhibition reaches its midpoint. Take `COC(=O)c1cccc(COc2c(-c3ccc(OCCCCc4cn(Cc5ccccc5)nn4)cc3)oc3ccccc3c2=O)c1`: the Ratio EC50 in series [1] is 68. The “inhibition (INH)” value in series [2] and in series [5] was “Not Active” in each case. For the same molecule, the IC50 in series [3] was more than 100 µM. The “fold change (FC)” value in series [4] is 6.8. Besides, the activity at 1 h in series [6] was 120%.
